{
  "source": "ChEMBL document CHEMBL1770087",
  "about": "“Novel 3-chlorooxazolidin-2-ones as antimicrobial agents” (Bioorg Med Chem Lett, 2011)",
  "key": {"Candida albicans": {"tested_on": "Candida albicans", "assay": "Antifungal activity against Candida albicans ATCC 10231 at pH 7 by CLSI M26A method", "assay_type": "functional", "method_in_brief": "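Modified CLSI M26-A method with phosphate-buffered saline (pH 7) in place of Mueller–Hinton broth and compound contact shortened to 1 h. The read-out was the minimum fungicidal concentration (MFC).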"}, "[1]": {"assay": "Therapeutic index, ratio of CT50 for mouse L929 cells to Candida albicans ATCC 10231", "assay_type": "cell-based", "conditions": "read-out: TI", "method_in_brief": "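Antifungal index is the L929 CT50 (1 h exposure, overnight recovery, Dojindo viability) divided by the MFC against C. albicans. MFC is from a modified CLSI M26-A method: phosphate-buffered saline pH 7 in place of Mueller–Hinton broth, 1 h compound residence.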"}, "Staphylococcus aureus": {"tested_on": "Staphylococcus aureus", "assay": "Antibacterial activity against Staphylococcus aureus ATCC 29213 at pH 7 by CLSI M26A method", "assay_type": "functional", "method_in_brief": "(§1)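 Modified CLSI M26-A bactericidal method in which phosphate-buffered saline (pH 7) replaced Mueller–Hinton broth and compound contact was cut to 1 h. The read-out was the minimum bactericidal concentration (MBC).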"}, "[2]": {"assay": "Cytotoxicity against mouse L929 cells after 1 hr at pH 7 by Dojindo cell proliferation assay", "assay_type": "cell-based", "method_in_brief": "(§2)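 L929 mouse fibroblasts exposed to test article for 1 h in test solution at pH 7, or at pH 4 where flagged. Compound then removed and cells incubated overnight. Viability read with Dojindo cell proliferation assay; CT50 reported in mM.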"}, "Escherichia coli": {"tested_on": "Escherichia coli", "assay": "Antibacterial activity against Escherichia coli ATCC 25922 at pH 7 by CLSI M26A method", "assay_type": "functional", "method_in_brief": "as §1"}, "[3]": {"assay": "Therapeutic index, ratio of CT50 for mouse L929 cells to Escherichia coli ATCC 25922", "assay_type": "cell-based", "conditions": "pooled result: one value given for 2 cell lines, strains, targets or settings, read-out: TI"}, "[4]": {"assay": "Cytotoxicity against mouse L929 cells after 1 hr at pH 4 by Dojindo cell proliferation assay", "assay_type": "cell-based", "method_in_brief": "as §2"}},
  "data": [
    {"smiles": "CC1(C)COC(=O)N1Cl", "values": [
      {"measurement": "MFC", "setting": "Candida albicans", "result": 512, "unit": "µg/mL"},
      {"measurement": "selectivity ratio", "setting": "[1]", "result": 0.02},
      {"measurement": "MBC", "setting": "Staphylococcus aureus", "result": 4, "unit": "µg/mL"},
      {"measurement": "CC50 at 1 h", "setting": "[2]", "result": 70, "unit": "µM"},
      {"measurement": "MBC", "setting": "Escherichia coli", "result": 1, "unit": "µg/mL"},
      {"measurement": "selectivity ratio", "setting": "[3]", "result": 5.2}
    ]},
    {"smiles": "CC1(CS(=O)(=O)[O-])COC(=O)N1Cl.[Na+]", "note": "(configuration not stated)", "values": [
      {"measurement": "MFC", "setting": "Candida albicans", "result": 1020, "unit": "µg/mL"},
      {"measurement": "selectivity ratio", "setting": "[1]", "result": 0.25},
      {"measurement": "MBC", "setting": "Staphylococcus aureus", "result": 128, "unit": "µg/mL"},
      {"measurement": "CC50 at 1 h", "setting": "[2]", "result": 800, "unit": "µM"},
      {"measurement": "MBC", "setting": "Escherichia coli", "result": 256, "unit": "µg/mL"},
      {"measurement": "selectivity ratio", "setting": "[3]", "result": 1.4}
    ]},
    {"smiles": "CC1(CS(=O)(=O)CCS(=O)(=O)[O-])COC(=O)N1Cl.[Na+]", "note": "(configuration not stated)", "values": [
      {"measurement": "MFC", "setting": "Candida albicans", "result": 128, "unit": "µg/mL"},
      {"measurement": "selectivity ratio", "setting": "[1]", "result": 1.5},
      {"measurement": "MBC", "setting": "Staphylococcus aureus", "result": 32, "unit": "µg/mL"},
      {"measurement": "CC50 at 1 h", "setting": "[2]", "result": 600, "unit": "µM"},
      {"measurement": "MBC", "setting": "Escherichia coli", "result": 16, "unit": "µg/mL"},
      {"measurement": "selectivity ratio", "setting": "[3]", "result": 8.5}
    ]},
    {"smiles": "CC1(CS(=O)(=O)CCCC(=O)O)COC(=O)N1Cl", "note": "(configuration not stated)", "values": [
      {"measurement": "MFC", "setting": "Candida albicans", "result": "> 1020", "unit": "µg/mL"},
      {"measurement": "MBC", "setting": "Staphylococcus aureus", "result": 8, "unit": "µg/mL"},
      {"measurement": "CC50 at 1 h", "setting": "[2]", "result": 520, "unit": "µM"},
      {"measurement": "MBC", "setting": "Escherichia coli", "result": 16, "unit": "µg/mL"},
      {"measurement": "selectivity ratio", "setting": "[3]", "result": 14}
    ]},
    {"smiles": "CC1(C[N+](C)(C)C)COC(=O)N1Cl.[Cl-]", "note": "(configuration not stated)", "values": [
      {"measurement": "MFC", "setting": "Candida albicans", "result": 16, "unit": "µg/mL"},
      {"measurement": "MBC", "setting": "Staphylococcus aureus", "result": 4, "unit": "µg/mL"},
      {"measurement": "MBC", "setting": "Escherichia coli", "result": 2, "unit": "µg/mL"}
    ]},
    {"smiles": "CC[N+](C)(C)CC1(C)COC(=O)N1Cl.[Cl-]", "note": "(configuration not stated)", "values": [
      {"measurement": "MFC", "setting": "Candida albicans", "result": 8, "unit": "µg/mL"},
      {"measurement": "selectivity ratio", "setting": "[1]", "result": 28},
      {"measurement": "MBC", "setting": "Staphylococcus aureus", "result": 4, "unit": "µg/mL"},
      {"measurement": "CC50 at 1 h", "setting": "[4]", "result": 860, "unit": "µM"},
      {"measurement": "MBC", "setting": "Escherichia coli", "result": 2, "unit": "µg/mL"},
      {"measurement": "selectivity ratio", "setting": "[3]", "result": 78}
    ]},
    {"smiles": "CCC[N+](C)(C)CC1(C)COC(=O)N1Cl.[Cl-]", "note": "(configuration not stated)", "values": [
      {"measurement": "MFC", "setting": "Candida albicans", "result": 8, "unit": "µg/mL"},
      {"measurement": "selectivity ratio", "setting": "[1]", "result": 31},
      {"measurement": "MBC", "setting": "Staphylococcus aureus", "result": 2, "unit": "µg/mL"},
      {"measurement": "CC50 at 1 h", "setting": "[4]", "result": 900, "unit": "µM"},
      {"measurement": "MBC", "setting": "Escherichia coli", "result": 2, "unit": "µg/mL"},
      {"measurement": "selectivity ratio", "setting": "[3]", "result": 122}
    ]},
    {"smiles": "CC1(C[N+]2(C)CCCC2)COC(=O)N1Cl.[Cl-]", "note": "(configuration not stated)", "values": [
      {"measurement": "MFC", "setting": "Candida albicans", "result": 16, "unit": "µg/mL"},
      {"measurement": "selectivity ratio", "setting": "[1]", "result": 19},
      {"measurement": "MBC", "setting": "Staphylococcus aureus", "result": 4, "unit": "µg/mL"},
      {"measurement": "CC50 at 1 h", "setting": "[4]", "result": 1130, "unit": "µM"},
      {"measurement": "MBC", "setting": "Escherichia coli", "result": 4, "unit": "µg/mL"},
      {"measurement": "selectivity ratio", "setting": "[3]", "result": 76}
    ]},
    {"smiles": "CC1(C)C(CS(=O)(=O)[O-])OC(=O)N1Cl.[Na+]", "note": "(configuration not stated)", "values": [
      {"measurement": "MFC", "setting": "Candida albicans", "result": 1020, "unit": "µg/mL"},
      {"measurement": "selectivity ratio", "setting": "[1]", "result": 1},
      {"measurement": "MBC", "setting": "Staphylococcus aureus", "result": 512, "unit": "µg/mL"},
      {"measurement": "CC50 at 1 h", "setting": "[2]", "result": 4300, "unit": "µM"},
      {"measurement": "MBC", "setting": "Escherichia coli", "result": 256, "unit": "µg/mL"},
      {"measurement": "selectivity ratio", "setting": "[3]", "result": 2.9}
    ]},
    {"smiles": "CC1(C)C(C[N+](C)(C)C)OC(=O)N1Cl.[Cl-]", "note": "(configuration not stated)", "values": [
      {"measurement": "MFC", "setting": "Candida albicans", "result": 64, "unit": "µg/mL"},
      {"measurement": "selectivity ratio", "setting": "[1]", "result": 2.7},
      {"measurement": "MBC", "setting": "Staphylococcus aureus", "result": 32, "unit": "µg/mL"},
      {"measurement": "CC50 at 1 h", "setting": "[2]", "result": 690, "unit": "µM"},
      {"measurement": "MBC", "setting": "Escherichia coli", "result": 16, "unit": "µg/mL"},
      {"measurement": "selectivity ratio", "setting": "[3]", "result": 7.6}
    ]},
    {"smiles": "C[N+]1(C)CCC2(CC1)CN(Cl)C(=O)O2.[Cl-]", "values": [
      {"measurement": "MFC", "setting": "Candida albicans", "result": 256, "unit": "µg/mL"},
      {"measurement": "selectivity ratio", "setting": "[1]", "result": 0.7},
      {"measurement": "MBC", "setting": "Staphylococcus aureus", "result": 32, "unit": "µg/mL"},
      {"measurement": "CC50 at 1 h", "setting": "[4]", "result": 700, "unit": "µM"},
      {"measurement": "MBC", "setting": "Escherichia coli", "result": 16, "unit": "µg/mL"},
      {"measurement": "selectivity ratio", "setting": "[3]", "result": 7.9}
    ]}
  ]
}
